Results taken from ChEMBL document CHEMBL1157119, “1-(2-(2,2,2-trifluoroethoxy)ethyl-1H-pyrazolo[4,3-d]pyrimidines as potent phosphodiesterase 5 (PDE5) inhibitors” (Bioorg Med Chem Lett, 2010).
Calls of active or inactive are those of the source. The rule behind the calls is not given here.

Key:
[1] = target: hERG (KCNH2) (Homo sapiens, UniProt Q12809); experiment: Displacement of [3H]dofetilide from human ERG expressed in HEK293 cells at 10 uM; type: cell-based; details: HEK293 cells that express human ERG, probe [3H]dofetilide
[2] = target: cGMP-specific 3',5'-cyclic phosphodiesterase (Homo sapiens, UniProt O76074); experiment: Inhibition of PDE5
[3] = species on record: Rattus norvegicus; experiment: Antihypertensive activity in spontaneously hypertensive rat assessed as decrease of mean arterial blood pressure; type: functional, Artery
How it was run: (§1)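 Spontaneously hypertensive rats were dosed orally, or IV in some cases, with compound levels and blood pressure monitored. The read-out was the decrease in mean arterial pressure (MAP), scored as + for a 10–15 mmHg drop and ++ for a drop of >15 mmHg. Oral dosing at 5 mg/kg was followed for up to 20 h post dose.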

[4] = Inhibition of PDE6
[5] = Metabolic stability in human liver microsomes assessed as compound remaining after 30 mins; type: ADME, Microsome; details: read-out: Stability
[6] = Selectivity ratio of IC50 for PDE11 to IC50 for PDE5
How it was run: (§2)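 The selectivity value is the IC50 at PDE11 or PDE6 divided by the IC50 at PDE5.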

[7] = Selectivity ratio of IC50 for PDE6 to IC50 for PDE5; how it was run: as §2
[8] = Volume of distribution at steady state in Beagle dog at 0.2 mg/kg, iv; type: ADME, organism-based, Canis lupus familiaris; set-up: dose 0.2 mg/kg, route intravenous; details: in vivo, read-out: Vdss
How it was run: (§3)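 Beagle dogs of about 10 kg were dosed at 0.2–0.5 mpk. From the plasma profile, terminal half-life was reported in h, clearance in mL/min/kg and steady-state volume of distribution in L/kg.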

[9] = tested on: Rattus norvegicus; experiment: Antihypertensive activity in spontaneously hypertensive rat assessed as decrease of mean arterial blood pressure at 5 mg/kg, po; type: functional, Artery; how it was run: as §1
[10] = Half life in Beagle dog at 0.2 mg/kg, iv; type: ADME, organism-based, Canis lupus familiaris; set-up: dose 0.2 mg/kg, route intravenous; details: in vivo; how it was run: as §3
[11] = tested on: Rattus norvegicus; experiment: Antihypertensive activity in spontaneously hypertensive rat assessed as decrease of mean arterial blood pressure at 5 mg/kg, po up to 20 hrs; type: functional, organism-based; set-up: dose 5 mg/kg; details: Artery; how it was run: as §1
[12] = Half life in human liver microsomes; type: ADME, Microsome
[13] = Clearance in Beagle dog at 0.2 mg/kg, iv; type: ADME, organism-based, Canis lupus familiaris; set-up: dose 0.2 mg/kg, route intravenous; details: in vivo; how it was run: as §3
[14] = tested on: Rattus norvegicus; experiment: Antihypertensive activity in spontaneously hypertensive rat assessed as decrease of mean arterial blood pressure at 1.5 mg/kg, iv after 2 hrs; type: functional, Artery
How it was run: (§4)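 Spontaneously hypertensive rats received a single IV dose of 1.5 mg/kg. Mean arterial blood pressure was monitored after dosing, and the decrease in MAP was read at 2 h and 6 h post dose. Compound blood levels were also monitored, including the free fraction at 6 h.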

[15] = tested on: Rattus norvegicus; experiment: Antihypertensive activity in spontaneously hypertensive rat assessed as decrease of mean arterial blood pressure at 1.5 mg/kg, iv after 6 hrs; type: functional, Artery; how it was run: as §4
[16] = target: Voltage-gated inwardly rectifying potassium channel KCNH2 (Homo sapiens, UniProt Q12809); experiment: Inhibition of human ERG expressed by patch clam electrophysiology assay
Chain of Voltage-gated inwardly rectifying potassium channel KCNH2 (Q12809 whole entry): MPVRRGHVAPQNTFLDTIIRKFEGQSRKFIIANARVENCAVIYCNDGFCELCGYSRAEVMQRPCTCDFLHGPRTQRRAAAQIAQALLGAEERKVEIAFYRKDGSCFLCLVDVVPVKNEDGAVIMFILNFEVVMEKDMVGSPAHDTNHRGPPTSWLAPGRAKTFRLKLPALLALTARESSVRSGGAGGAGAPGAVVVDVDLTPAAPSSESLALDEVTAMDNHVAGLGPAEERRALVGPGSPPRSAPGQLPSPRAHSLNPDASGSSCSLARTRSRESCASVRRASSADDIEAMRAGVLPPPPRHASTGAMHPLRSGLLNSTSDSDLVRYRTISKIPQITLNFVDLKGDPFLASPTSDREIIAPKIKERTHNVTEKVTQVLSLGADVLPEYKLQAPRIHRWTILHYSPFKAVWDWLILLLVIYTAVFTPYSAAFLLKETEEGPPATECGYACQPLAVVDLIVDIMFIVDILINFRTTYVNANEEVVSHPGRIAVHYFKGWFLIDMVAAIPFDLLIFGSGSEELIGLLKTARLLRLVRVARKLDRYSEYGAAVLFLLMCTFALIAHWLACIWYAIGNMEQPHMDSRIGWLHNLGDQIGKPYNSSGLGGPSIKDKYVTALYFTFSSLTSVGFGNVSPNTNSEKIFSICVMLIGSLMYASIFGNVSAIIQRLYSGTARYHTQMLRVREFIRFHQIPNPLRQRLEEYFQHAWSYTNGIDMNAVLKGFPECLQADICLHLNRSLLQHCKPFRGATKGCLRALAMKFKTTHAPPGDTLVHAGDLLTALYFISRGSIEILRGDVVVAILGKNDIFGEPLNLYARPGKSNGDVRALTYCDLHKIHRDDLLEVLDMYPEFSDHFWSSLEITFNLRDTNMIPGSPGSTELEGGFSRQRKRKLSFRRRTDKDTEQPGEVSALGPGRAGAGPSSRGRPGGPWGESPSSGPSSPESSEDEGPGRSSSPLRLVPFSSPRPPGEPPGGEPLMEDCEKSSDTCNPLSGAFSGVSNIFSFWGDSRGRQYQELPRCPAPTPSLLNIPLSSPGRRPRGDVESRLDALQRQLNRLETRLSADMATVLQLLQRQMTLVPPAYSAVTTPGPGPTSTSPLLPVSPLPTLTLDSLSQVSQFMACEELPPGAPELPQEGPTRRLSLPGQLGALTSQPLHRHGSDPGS

Chain of hERG (KCNH2) (Q12809 whole entry): as above

SMILES	IC50 [2]	Ratio IC50 [6]	Ratio IC50 [7]	also measured
CCOCCn1nc(CC)c2nc(N3CCNCC3)nc(Nc3cccc(C)n3)c21	–	–	–	IC50 [4]: 946 nM
CCc1nn(CCOCC(F)(F)F)c2c(Nc3ccncn3)nc(N(C)C3CCN(C)CC3)nc12	0.35 nM	5650	285	remaining at 0.5 h [5]: 31%
CCc1nn(CCOCC(F)(F)F)c2c(Nc3ccncn3)nc(N3CCNC(=O)C3)nc12	2.96 nM	–	–	–
CCc1nn(CCOCC(F)(F)F)c2c(Nc3ccncn3)nc(N3CCCN(C)CC3)nc12	6.48 nM	287	309	–
CCc1nn(CCOCC(F)(F)F)c2c(Nc3ccncn3)nc(N3CCOCC3)nc12	3.92 nM	5100	107	–
CCc1nn(CCOCC(F)(F)F)c2c(Nc3ccncn3)nc(N3CCN[C@H](C)C3)nc12	0.07 nM	–	–	Vd [8]: 7.8 L/kg; Activity [9]: 27 mmHg; half-life [10]: 5.1 h; Activity [11]: Active; half-life [12]: 0.7 h; clearance [13]: 18.5 mL/min/kg; Activity [14]: 27 mmHg; Activity [15]: 23 mmHg; Activity [3]: >15 mmHg
CCCOCCn1nc(CC)c2nc(N3CCNCC3)nc(Nc3ccccn3)c21	0.3 nM	–	–	–
CCCc1nn(C)c2c(=O)[nH]c(-c3cc(S(=O)(=O)N4CCN(C)CC4)ccc3OCC)nc12	–	–	–	IC50 [4]: 30 nM
CCc1nn(CCOC(C)C)c2c(Nc3ccccn3)nc(N3CCNCC3)nc12	0.86 nM	52	50	–
CCc1nn(CCOCC(F)(F)F)c2c(Nc3ccncn3)nc(NCCN)nc12	9.52 nM	> 210	> 210	–

More lines, main results first:

IC50 [2]	Ratio IC50 [6]	Ratio IC50 [7]	SMILES	also measured
0.14 nM	–	–	Cc1nn(CCOCC(F)(F)F)c2c(Nc3ccncn3)nc(N3CCN[C@H](C)C3)nc12	inhibition at 10 µM [1]: 24.7%; Activity [3]: >15 mmHg
3.28 nM	170	220	CCc1nn(CCOCC(F)(F)F)c2c(Nc3cc(C)ccn3)nc(N3CCNCC3)nc12	remaining at 0.5 h [5]: 80%
3.15 nM	635	69	CCc1nn(CCOCC(F)(F)F)c2c(Nc3ccncn3)nc(N3CCCNCC3)nc12	–
1.84 nM	280	510	Cc1ccnc(Nc2nc(N3CCNCC3)nc3c(C)nn(CCOCC(F)(F)F)c23)c1	remaining at 0.5 h [5]: 75%
0.78 nM	–	–	Cc1cccc(Nc2nc(N3CCNCC3)nc3c(C)nn(CCOCC(F)(F)F)c23)n1	inhibition at 10 µM [1]: 40%; IC50 [16]: 560 nM
0.65 nM	450	150	CCc1nn(CCOCC(F)(F)F)c2c(Nc3ccccn3)nc(N3CCNCC3)nc12	remaining at 0.5 h [5]: 91%
0.15 nM	–	–	CCc1nn(CCOCC(F)(F)F)c2c(Nc3ccncn3)nc(N3CCNCC3)nc12	Activity [3]: 10 mmHg
0.09 nM	–	–	CCc1nn(CCOCC(F)(F)F)c2c(Nc3ccc(F)cc3)nc(N3CCNCC3)nc12	–
9.79 nM	204	35	Cc1nn(CCOCC(F)(F)F)c2c(Nc3ccncn3)nc(N3CCCNCC3)nc12	–
0.94 nM	–	–	Cc1nn(CCOCC(F)(F)F)c2c(Nc3ccncn3)nc(N3CCN[C@@H](C)C3)nc12	–
1.01 nM	–	–	CCc1nn(CCOCC(F)(F)F)c2c(Nc3cccc(C)n3)nc(N3CCNCC3)nc12	–
